Measured values gathered from unrelated publications.
Lines come from different studies, so protocols differ.
Target: Serine/threonine-protein kinase tousled-like 2 (TLK2, Homo sapiens, UniProt Q86UE8)

SMILES | observed | technique | concentration | remaining binding [%]
c1cnn2ncc(-c3ccnc(N4CCC45COC5)n3)c2c1 | binding | – | 1 µM | 100
COc1ncc2cc3ccccc3nc2c1C#N | cell-free assay | competition with immobilised ligand | 5 µM | 100
COc1cnc(Nc2cccc(S(N)(=O)=O)c2)nc1N1CCN(c2ccccc2)CC1 | binding | competition with immobilised ligand | 1 µM | 96
Cc1cnn2ncc(-c3ccnc(N(C)C)n3)c2c1 | binding | – | 1 µM | 100
O=C(c1ccc(Nc2nccc(-c3cc4ccccc4s3)n2)cc1)N1CCC(N2CCCC2)CC1 | binding | competition with immobilised ligand | 1 µM | 15
O=C(N[C@H]1CCCCC/C=C\C2C[C@@]2(C(=O)O)NC(=O)[C@@H]2C[C@@H](Oc3ccncc3)CN2C1=O)OC1CCCC1 (stereo partly drawn) | cell-free assay | competition with immobilised ligand | 1 µM | 100
C[C@H]1CCN(c2nccc(-c3cnn4ncccc34)n2)C1 | binding | – | 1 µM | 100
O=C(Nc1cccnn1)N1CCC(=Cc2cccc(Oc3ccc(C(F)(F)F)cn3)c2)CC1 | cell-free assay | competition with immobilised ligand | 1 µM | 100
O=C(c1ccc(Nc2ncc(Cl)c(-c3ccc(Cl)s3)n2)cc1)N1CCC(N2CCCC2)CC1 | binding | competition with immobilised ligand | 1 µM | 29
FC(F)(F)Oc1cccc(-c2cnc3ccc(-c4ccncc4)nn23)c1 | binding | competition with immobilised ligand | 5 µM | 93
O=C(N1CCS(=O)(=O)CC1)N1C[C@H](c2ccc(OC(F)(F)F)cc2)C[C@H](c2nc(C3CC3)no2)C1 | cell-free assay | competition with immobilised ligand | 1 µM | 100
C[C@@H](c1ccc(-n2cnc3c(N)ncnc32)cc1)N1CCc2nn(C)c(Cc3ccccc3)c2C1=O | binding | competition with immobilised ligand | 0.1 µM | 99
N[C@@H]1CCN(c2nccc(-c3cnn4ncccc34)n2)C1 | binding | – | 1 µM | 100
O=C(Nc1c[nH]nc1C(=O)NC1CCNCC1)c1cc(F)cc(F)c1 | binding | competition with immobilised ligand | 1 µM | 98
COc1cnc(Nc2cccc(S(N)(=O)=O)c2)nc1N1CCN(c2ccccc2)C(=O)C1 | binding | competition with immobilised ligand | 1 µM | 100
O=C(NCc1ncc(C(F)(F)F)cc1Cl)c1ccc2c(c1)C1(CCS(=O)(=O)CC1)[C@@H](C1CC1)N2S(=O)(=O)c1ccc(F)cc1 | cell-free assay | competition with immobilised ligand | 1 µM | 100
O=C(NCCCN1CCOCC1)c1ccc(Nc2nccc(-c3cc4ccccc4s3)n2)cc1 | binding | competition with immobilised ligand | 1 µM | 64
CC1=C(C#N)[C@@H](c2ccc3[nH]nc(C)c3c2)C(C#N)=C(c2ccc(Cl)cc2)N1 | cell-free assay | competition with immobilised ligand | 1 µM | 100
CN(c1nccc(-c2cnn3ncccc23)n1)C1CC1 | binding | – | 1 µM | 100
Cc1nc(Cc2cccc(C(F)(F)F)c2)sc1-c1ccc(C(N)=O)nc1 | cell-free assay | competition with immobilised ligand | 1 µM | 82
CN(CCCC(F)(F)F)c1nccc(-c2cnn3ncccc23)n1 | binding | – | 1 µM | 100
